Source: ChEMBL document CHEMBL3244192, “Antiallergic activity of tetracyclic derivatives of quinoline-2-carboxylic acids. 1” (1978)
Active and inactive are the calls of the source. No cut-off for these calls is given here.

How the values were obtained:
Rattus norvegicus [1] = assay: Antiallergic activity in egg albumin-sensitized Sprague-Dawley rat assessed as inhibition of passive cutaneous anaphylaxis at 25 to 50 mg/kg, po administered 15 mins prior to egg albumin and Evans blue dye challenge; assay type: functional, organism-based
Procedure, shortened: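 Rats were passively sensitized by intradermal mid-dorsal injection of antibody. The antibody came from rats sensitized to egg albumin with Bordetella pertussis adjuvant, and sensitivity developed over 24 h. Compound was given orally before iv egg albumin plus Evans blue. Blue weal size and intensity were compared with untreated rats to give percent inhibition.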

Rattus norvegicus [2] = assay: Antiallergic activity in egg albumin-sensitized Sprague-Dawley rat assessed as inhibition of passive cutaneous anaphylaxis compound administered ip 5 mins prior to egg albumin and Evans blue dye challenge; assay type: functional; settings: for minimal effective dose: read-out: MED; for ED50: read-out: ID50 (the source's name)
Procedure, shortened: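 Antibody from egg albumin/B. pertussis-sensitized rats was injected intradermally in the mid-dorsal region, then 24 h allowed. Drug was given ip, then iv egg albumin plus Evans blue. Weal size and intensity were scored against untreated controls. Initial doses were 50 or 25 mg/kg, then 10, 5, 2.5 and 1.25 mg/kg, with n = 6 per group. MED was the lowest significant ip dose (p ≤ 0.05, Student's t). ID50 was reported with 95% confidence limits.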

Rattus norvegicus [3] = assay: Antiallergic activity in egg albumin-sensitized Sprague-Dawley rat assessed as inhibition of passive cutaneous anaphylaxis compound administered prior to egg albumin and Evans blue dye challenge; settings: read-out: MED

Row | SMILES | inhibition (Rattus norvegicus [1]) | minimal effective dose (Rattus norvegicus [2]) | ED50 (Rattus norvegicus [2]) | minimal effective dose (Rattus norvegicus [3])
1 | COC(=O)c1cc(=O)c2cccc(C(=O)c3ccc(C)cc3)c2[nH]1 | inactive | – | – | –
2 | O=C(O)c1cc(=O)c2ccc3c(c2[nH]1)-c1ccccc1C3=O | inactive | > 25 mg/kg | – | –
3 | O=C([O-])c1cc(=O)c2c(OCC(O)COc3cccc4oc(C(=O)[O-])cc(=O)c34)cccc2o1.[Na+].[Na+] [CROMOLYN SODIUM] | inactive | – | 2.6 mg/kg | –
4 | O=C(c1ccccc1)c1ccc2[nH]c(C(=O)[O-])cc(=O)c2c1.[Na+] | inactive | 10 mg/kg | – | –
5 | O=C(O)c1cc(=O)c2cc(Cl)cc(C(=O)c3ccccc3)c2[nH]1 | inactive | 50 mg/kg | – | –
6 | O=C(O)c1cc(=O)c2cc(S(=O)(=O)c3ccccc3)ccc2[nH]1 | inactive | > 25 mg/kg | – | –
7 | COC(=O)c1cc(=O)c2ccc(S(=O)(=O)c3ccccc3)cc2[nH]1 | inactive | – | – | –
8 | COC(=O)c1cc(=O)c2cccc(C(=O)c3ccccc3)c2[nH]1 | inactive | – | – | –
9 | COC(=O)c1cc(=O)c2ccc(C(C)=O)cc2[nH]1 | inactive | – | – | –
10 | COC(=O)c1cc(=O)c2ccc3c(c2[nH]1)-c1ccccc1C3=O | inactive | – | – | –
11 | COC(=O)c1cc(=O)c2cccc(S(=O)(=O)c3ccccc3)c2[nH]1 | inactive | – | – | –
12 | O=C(O)c1cc(=O)c2ccc(S(=O)(=O)c3ccccc3)cc2[nH]1 | inactive | > 25 mg/kg | – | –
13 | COC(=O)c1cc(=O)c2cc([S+]([O-])c3ccccc3)ccc2[nH]1 (stereo not given) | inactive | – | – | –
14 | COC(=O)c1cc(=O)c2cccc(Sc3ccccc3)c2[nH]1 | inactive | – | – | –
15 | O=C(O)c1cc(=O)c2cccc(C(=O)c3ccccc3)c2[nH]1 | inactive | 25 mg/kg | – | –
16 | O=C(O)c1cc(=O)c2ccc3c(c2[nH]1)C(=O)c1ccccc1-3 | inactive | – | 2.8 mg/kg | –
17 | Cc1ccc(C(=O)c2cccc3c(=O)cc(C(=O)O)[nH]c23)cc1 | inactive | 25 mg/kg | – | –
18 | COC(=O)c1cc(=O)c2ccc3c(c2[nH]1)C(=O)c1ccccc1-3 | inactive | – | – | –

Row | SMILES | inhibition (Rattus norvegicus [1]) | minimal effective dose (Rattus norvegicus [2]) | ED50 (Rattus norvegicus [2]) | minimal effective dose (Rattus norvegicus [3])
19 | O=C(O)c1cc(=O)c2cc([S+]([O-])c3ccccc3)ccc2[nH]1 (stereo not given) | inactive | 25 mg/kg | – | –
20 | COC(=O)c1cc(=O)c2cc(S(=O)(=O)c3ccccc3)ccc2[nH]1 | inactive | – | – | –
21 | COC(=O)c1cc(=O)c2cc(C(=O)c3ccccc3)ccc2[nH]1 | inactive | – | – | –
22 | CC(=O)c1cccc2c(=O)cc(C(=O)O)[nH]c12 | inactive | 25 mg/kg | – | –
23 | O=C(O)c1cc(=O)c2cccc(S(=O)(=O)c3ccccc3)c2[nH]1 | inactive | 10 mg/kg | – | –
24 | COC(=O)c1cc(=O)c2cc(C(C)=O)ccc2[nH]1 | inactive | – | – | –
25 | O=C(O)c1cc(=O)c2ccc(Sc3ccccc3)cc2[nH]1 | inactive | > 25 mg/kg | – | –
26 | COC(=O)c1cc(=O)c2cccc(C(C)=O)c2[nH]1 | – | – | – | 25 mg/kg
27 | COC(=O)c1cc(=O)c2cc(Sc3ccccc3)ccc2[nH]1 | inactive | – | – | –
28 | O=C(O)c1cc(=O)c2ccccc2[nH]1 [TRANSTORINE] | inactive | 50 mg/kg | – | –
29 | CC(=O)c1ccc2c(O)cc(C(=O)O)nc2c1 | inactive | 10 mg/kg | – | –
30 | O=C(c1ccccc1)c1ccc2c(=O)cc(C(=O)O)[nH]c2c1 | inactive | 25 mg/kg | – | –
31 | COC(=O)c1cc(=O)c2ccc(C(=O)c3ccccc3)cc2[nH]1 | inactive | – | – | –
32 | O=C(O)c1cc(=O)c2cccc(Sc3ccccc3)c2[nH]1 | inactive | 25 mg/kg | – | –
33 | O=C(O)c1cc(=O)c2cc(Sc3ccccc3)ccc2[nH]1 | inactive | > 50 mg/kg | – | –
34 | COC(=O)c1cc(=O)c2cc(Cl)cc(C(=O)c3ccccc3)c2[nH]1 | inactive | – | – | –
35 | COC(=O)c1cc(=O)c2ccc(Sc3ccccc3)cc2[nH]1 | inactive | – | – | –
36 | CC(=O)c1ccc2[nH]c(C(=O)O)cc(=O)c2c1 | inactive | 25 mg/kg | – | –
